Active and inactive are the calls of the source. The rule behind the calls is not given here.
Key:
[1] = biological target: T1, Alpha-1A adrenergic receptor (Oryctolagus cuniculus) (UniProt O02824); experiment: Binding affinity to rabbit aorta adrenergic alpha1A receptor assessed as inhibition of phenylephrine-induced constriction after 30 mins
T1 sequence (whole entry): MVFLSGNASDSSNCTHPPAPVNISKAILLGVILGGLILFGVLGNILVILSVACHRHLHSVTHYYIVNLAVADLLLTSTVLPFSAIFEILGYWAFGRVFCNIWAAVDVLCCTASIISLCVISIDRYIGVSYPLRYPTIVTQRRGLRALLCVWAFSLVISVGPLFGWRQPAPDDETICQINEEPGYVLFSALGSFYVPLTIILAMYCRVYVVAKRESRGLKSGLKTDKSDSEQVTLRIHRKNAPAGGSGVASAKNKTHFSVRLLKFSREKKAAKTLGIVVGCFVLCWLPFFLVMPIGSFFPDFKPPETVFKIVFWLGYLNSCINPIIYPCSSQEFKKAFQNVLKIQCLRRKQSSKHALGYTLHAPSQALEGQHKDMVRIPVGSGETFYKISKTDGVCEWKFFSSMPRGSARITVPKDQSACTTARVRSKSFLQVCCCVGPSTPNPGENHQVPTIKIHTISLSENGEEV
Procedure, shortened: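 Rabbit aortic rings (3–4 mm) held in organ bath under 20 mN resting tension, equilibrated 30 min. Cumulative phenylephrine curves (5 × 10⁻⁹–5 × 10⁻⁴ M) run without or with 30 μM antagonist after 30 min preincubation. EC50 from non-linear sigmoidal fit per experiment; concentration ratio r gives KB via Schild equation r − 1 = [B]/KB. Mean ± S.E.M of 4–6 experiments.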

[2] = biological target: T2, Alpha-1A adrenergic receptor (Rattus norvegicus, UniProt P43140); experiment: Displacement of [3H]prazosin from rat salivary gland adrenergic alpha 1A receptor after 45 mins by liquid scintillation counter
T2 sequence (P43140 whole entry): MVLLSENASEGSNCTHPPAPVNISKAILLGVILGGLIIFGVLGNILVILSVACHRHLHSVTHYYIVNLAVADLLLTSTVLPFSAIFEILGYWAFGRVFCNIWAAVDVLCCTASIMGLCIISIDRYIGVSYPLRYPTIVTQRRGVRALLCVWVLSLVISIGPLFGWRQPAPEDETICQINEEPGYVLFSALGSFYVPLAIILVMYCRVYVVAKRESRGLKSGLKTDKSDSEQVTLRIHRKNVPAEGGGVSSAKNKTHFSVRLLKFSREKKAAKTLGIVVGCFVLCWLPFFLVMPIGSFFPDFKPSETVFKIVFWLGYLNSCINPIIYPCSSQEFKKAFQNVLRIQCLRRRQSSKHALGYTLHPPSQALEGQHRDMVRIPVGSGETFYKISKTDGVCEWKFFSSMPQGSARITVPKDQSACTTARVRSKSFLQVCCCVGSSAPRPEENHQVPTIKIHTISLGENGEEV

Rattus norvegicus = species: Rattus norvegicus; experiment: Selectivity ratio of Ki for rat liver adrenergic alpha1B receptor to Ki for rat salivary gland adrenergic alpha 1A
Procedure, shortened: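 [3H]-prazosin competition binding on rat liver membranes (α1B) and rat salivary gland membranes (α1A), about 150 µg protein, 45 min at 25 °C in 50 mM TRIS-HCl with 1 mM EDTA, pH 7.4. Radioligand was 0.1 nM (liver) or 0.06 nM (salivary). […] Filtration, then scintillation counting. Ki from IC50 by Cheng–Prusoff; ratio of the two Ki values.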

[3] = biological target: T3, Alpha-1B adrenergic receptor (Rattus norvegicus, UniProt P15823); experiment: Displacement of [3H]prazosin from rat liver adrenergic alpha1B receptor after 45 mins by liquid scintillation counter
T3 sequence (P15823 whole entry): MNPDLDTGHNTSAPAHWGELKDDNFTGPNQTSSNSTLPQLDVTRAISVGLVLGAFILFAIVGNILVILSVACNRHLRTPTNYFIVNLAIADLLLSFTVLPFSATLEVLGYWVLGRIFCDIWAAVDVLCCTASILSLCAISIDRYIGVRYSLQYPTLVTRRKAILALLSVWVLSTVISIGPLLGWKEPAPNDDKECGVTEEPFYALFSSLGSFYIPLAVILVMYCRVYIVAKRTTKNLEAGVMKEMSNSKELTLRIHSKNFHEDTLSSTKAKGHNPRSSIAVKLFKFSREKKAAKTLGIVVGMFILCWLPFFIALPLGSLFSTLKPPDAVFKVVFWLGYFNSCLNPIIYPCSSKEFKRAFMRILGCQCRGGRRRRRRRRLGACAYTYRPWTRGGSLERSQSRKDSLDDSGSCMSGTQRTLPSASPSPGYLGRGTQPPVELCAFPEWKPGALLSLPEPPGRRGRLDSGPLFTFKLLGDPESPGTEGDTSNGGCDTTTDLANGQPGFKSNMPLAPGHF

Oryctolagus cuniculus = experiment: Hypotensive activity in New Zealand albino rabbit adrenergic alpha1 receptor assessed as inhibition of phenylephrine-induced rabbit systemic vascular resistance at 100 ug/kg, iv administered as bolus dose; format: functional, organism-based
Procedure, shortened: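 Anaesthetised New Zealand albino rabbits of either sex (3.0 kg), given pentobarbital 40 mg/kg i.v. plus a 5 mg/kg top-up, tracheotomised, ventilated with room air and paralysed with pancuronium 1 mg/kg i.v. After 15–30 min stabilisation, phenylephrine dose-response curves (0.1–100 μg/kg, i.v.) were run with or without test compound given i.v. (0.1–100 μg/kg). Recording was continuous over 30 min. Systemic vascular resistance = MAP/cardiac output × 80 (dyn s/cm⁵).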

[4] = biological target: T4, Alpha-1D adrenergic receptor (Rattus norvegicus, UniProt P23944); experiment: Antagonist activity at adrenergic alpha 1D receptor in rat thoracic aorta assessed as inhibition of noradrenaline-induced contraction after 1 hr; format: functional, tissue-based; conditions: read-out: pA2 (converted)
T4 sequence (P23944 whole entry): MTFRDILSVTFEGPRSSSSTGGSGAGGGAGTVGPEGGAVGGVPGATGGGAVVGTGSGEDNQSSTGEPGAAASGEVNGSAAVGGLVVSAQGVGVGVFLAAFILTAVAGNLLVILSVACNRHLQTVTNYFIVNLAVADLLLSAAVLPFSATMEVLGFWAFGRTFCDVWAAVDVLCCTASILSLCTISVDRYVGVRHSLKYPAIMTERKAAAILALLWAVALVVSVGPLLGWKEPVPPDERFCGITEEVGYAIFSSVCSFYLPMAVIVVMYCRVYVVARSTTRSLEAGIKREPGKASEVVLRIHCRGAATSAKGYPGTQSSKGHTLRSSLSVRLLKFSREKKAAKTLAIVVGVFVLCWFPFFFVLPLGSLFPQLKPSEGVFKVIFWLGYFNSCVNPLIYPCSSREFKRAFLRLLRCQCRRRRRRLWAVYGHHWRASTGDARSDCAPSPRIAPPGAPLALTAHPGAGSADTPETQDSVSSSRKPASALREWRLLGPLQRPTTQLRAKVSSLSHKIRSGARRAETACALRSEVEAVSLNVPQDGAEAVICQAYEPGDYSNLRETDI

[5] = biological target: T5, Alpha-1D adrenergic receptor (Rattus norvegicus) (UniProt P23944); conditions: Thoracic aorta
T5 sequence (whole entry): T4 sequence (P23944 whole entry)

[6] = biological target: T1, Alpha-1A adrenergic receptor (Oryctolagus cuniculus); experiment: Ratio of BMY7378 KB to compound KB for rabbit aorta adrenergic alpha1A receptor assessed as inhibition of phenylephrine-induced constriction after 30 mins

SMILES	Kb [1] [nM]	further results
c1ccc(N2CCN(CCOc3ccc4c(c3)OCO4)CC2)cc1	10300	
c1ccc(CN2CCN(c3ccccc3)CC2)cc1	25000	
c1ccc(CCN2CCN(c3ccccc3)CC2)cc1	1460	
c1ccc(N2CCN(Cc3ccc4c(c3)OCO4)CC2)cc1	25000	
Fc1ccc(N2CCN(CCc3ccc4c(c3)OCO4)CC2)cc1	410	
c1ccc(N2CCN(CCCCc3ccc4c(c3)OCO4)CC2)cc1	9380	
c1ccc(OCCN2CCN(c3ccccc3)CC2)cc1	7320	
c1ccc(N2CCN(CCCc3ccc4c(c3)OCO4)CC2)cc1	3800	
COc1ccccc1N1CCN(CCc2ccc3c(c2)OCO3)CC1	18	IC50 [2]: 0.269 nM; Ratio Ki (Rattus norvegicus): 40; IC50 [3]: 6.03 nM; Ki [3]: 5.55 nM; inhibition (Oryctolagus cuniculus): Active; Kb [4]: 0.0251 nM; pKb [5]: 10.3; Ratio [6]: 80
c1ccc(CCCCN2CCN(c3ccccc3)CC2)cc1	1420	
COc1ccc(N2CCN(CCc3ccc4c(c3)OCO4)CC2)cc1	870	
c1ccc(CCCN2CCN(c3ccccc3)CC2)cc1	9380	
COc1ccccc1N1CCN(CCCc2ccc3c(c2)OCO3)CC1	130	
COc1cc2nc(N3CCN(C(=O)c4ccco4)CC3)nc(N)c2cc1OC		inhibition (Oryctolagus cuniculus): Active
COc1ccccc1N1CCN(CCN2C(=O)CC3(CCCC3)CC2=O)CC1	1450	
c1ccc(N2CCN(CCc3ccc4c(c3)OCO4)CC2)cc1	270	
c1ccc(N2CCN(CCCOc3ccc4c(c3)OCO4)CC2)cc1	27500	
Clc1ccc(N2CCN(CCc3ccc4c(c3)OCO4)CC2)cc1	1240	

From ChEMBL document CHEMBL2150896, “Discovery of LASSBio-772, a 1,3-benzodioxole N-phenylpiperazine derivative with potent alpha 1A/D-adrenergic receptor blocking properties” (Eur J Med Chem, 2011)
